Source: PubChem BioAssay (several laboratories)
ATG4B inhibitor = ATG4B protease inhibitors, primary screen, biochemical, fluorescence, uHTS; inhibition, % at 8.33 µM; Cysteine protease ATG4B (Homo sapiens), Q9Y4P1; ATG4B cleavage of LC3-PLA2, NBD-HPC fluorescence, 1 h; hit rate 0.51% among 340,000; in the data active = inhibition above about 40%
Target sequence (Q9Y4P1 whole entry, looked up): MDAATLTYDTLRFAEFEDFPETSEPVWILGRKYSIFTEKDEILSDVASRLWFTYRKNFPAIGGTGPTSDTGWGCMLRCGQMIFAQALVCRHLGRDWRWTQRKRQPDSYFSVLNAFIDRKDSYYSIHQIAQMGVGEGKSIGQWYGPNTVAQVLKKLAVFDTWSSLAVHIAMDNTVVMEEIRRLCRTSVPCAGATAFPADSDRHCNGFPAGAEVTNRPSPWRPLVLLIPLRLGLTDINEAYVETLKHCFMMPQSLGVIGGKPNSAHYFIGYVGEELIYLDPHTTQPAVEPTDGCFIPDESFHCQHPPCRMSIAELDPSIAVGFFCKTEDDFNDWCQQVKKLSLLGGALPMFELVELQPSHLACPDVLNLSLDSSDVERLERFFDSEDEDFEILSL
MPTP inh = mitochondrial permeability transition pore inhibitors, primary screen, biochemical, isolated mouse mitochondria, absorbance | Ca2+ swelling absorbance, 30 min | inhibition, % at 10 µM | hit rate 1.4% among 360,000 | AID 602449, 2012;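 active = inhibition of 50% or more, scaled per plate between neutral and stimulator controls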;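 also: 0% = DMSO wells given calcium and 100% = 1 mM EGTA wells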
MC4R barr agon = MC4R agonists recruiting beta-arrestin, primary screen, cell-based, luminescence, agonist arm of biased-ligand search | U2OS MC4R beta-arrestin complementation; percent of melanotan II response, DMSO zero | Melanocortin receptor 4 (Homo sapiens), P32245 | AID 540308, 2011 | hit rate 0.98% among 360,000 | activation, % at 8.9 µM;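 active = activation above a per-plate cutoff, the mean activation of sample wells on that plate plus 3 SD, cut at about 8% in these data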
Target sequence (P32245 whole entry, looked up): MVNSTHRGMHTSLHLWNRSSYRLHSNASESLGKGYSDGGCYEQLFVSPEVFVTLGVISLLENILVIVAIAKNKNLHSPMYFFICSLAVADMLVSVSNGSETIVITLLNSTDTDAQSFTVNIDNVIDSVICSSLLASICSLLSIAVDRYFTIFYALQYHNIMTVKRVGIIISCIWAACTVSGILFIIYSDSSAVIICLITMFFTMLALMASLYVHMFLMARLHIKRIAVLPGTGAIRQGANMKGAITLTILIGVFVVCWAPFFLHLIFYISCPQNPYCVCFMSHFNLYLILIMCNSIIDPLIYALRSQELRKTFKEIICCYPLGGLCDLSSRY
SMARCA2 activ = SMARCA2 (BRM) function activators, primary screen, cell-based, luminescence, high throughput; AID 652017, 2013; MG213 cells, MMTV-luciferase reporter, dexamethasone, overnight; activation, % at 9.1 µM; hit rate 1% among 370,000; in the data active = activation above about 7.8%;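 also: 0% = vehicle wells and 100% = reference activator wells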
MC4R antag cAMP = MC4R antagonists of cAMP signaling, primary screen, cell-based, TR-FRET, antagonist arm of biased-ligand search | Melanocortin receptor 4 (Homo sapiens), P32245 | MC4R-expressing cells, MTII-stimulated cAMP, LANCE TR-FRET | inhibition, % at 6.5 µM | hit rate 0.48% among 360,000 | AID 540295, 2011;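 active = inhibition above its plate's cutoff, the mean of tested wells on that plate plus 3 SD, cut at about 29% in these data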;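 also: 0% = Melanotan II alone and 100% = Melanotan II plus saturating MCL0020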
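Assay system: U2OS cells stably expressing human melanocortin 4 receptor (MC4R) / Dosing: 6.5 µM / Timing: compound 30 min, challenge 1 h, detection 1 h / Measured by: Eu-cAMP/anti-cAMP TR-FRET, emission 671 nm / Replicates: singlicate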
MC4R barr ag = MC4R beta-arrestin agonists, retest, confirmation, cell-based, luminescence, U2OS | shares compounds with MC4R barr agon | U2OS MC4R beta-arrestin recruitment; scaled DMSO 0%, Melanotan II 100% | activation, % at 8.9 µM | hit rate 31% among 2,400;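 active = mean activation across replicates above the hit cutoff set in the earlier primary screen, cut at about 8% in these data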
MOR-DOR barr ag = agonists of MOR-DOR heterodimerization, counter-screen for MC4R biased agonist project, cell-based, luminescence; AID 602194, 2012; shares compounds with MC4R barr agon; U2OS PathHunter beta-arrestin, beta-gal luminescence; percent of deltorphin B response, DMSO zero; hit rate 5.8% among 2,400; activation, % at 9.2 µM;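 active = mean activation across replicates exceeds the hit threshold derived in the earlier primary screen, cut at about 18% in these data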;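 also: 100% = deltorphin B at 0.9 µM final and 0% = DMSO alone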
Starred values were filed as active, the others as inactive; / = not tested or not shown. An excerpt weighted towards active compounds, which were near 4.1% of everything screened.

SMILES | ATG4B inhibitor | MPTP inh | MC4R barr agon | SMARCA2 activ | MC4R antag cAMP | MC4R barr ag | MOR-DOR barr ag
Cc1ccc(-c2cc(-c3nnc(SCC(=O)Nc4ccccc4-c4ccccc4)n3N)[nH]n2)cc1 | / | / | / | -1.5 | / | / | /
CC(C)Oc1ccc(C(CCNCc2ccc(O)cc2)c2ccccc2)cc1 (centres undefined) | -13.1 | 48.8 | 11.9* | -1.8 | 2.2 | 23.7* | 24.5*
O=C(O)C1C2CCC(O2)C1C(=O)Nc1ccc(F)c(Cl)c1 (centres undefined) | -4.3 | -0.1 | -0.8 | -1.2 | 3.6 | / | /
CCc1cccc(NC(=O)Cn2c(=O)c3cccn3c3ccccc32)c1 | -0.1 | 2.6 | 10.8* | -1.5 | -3.2 | 5.1 | 7.9
CC(=O)NC1CCCCN(C)C1=O (centres undefined) | / | / | / | -0.4 | / | / | /
CC(C)(C)c1ccc(C(=O)Nc2ccc(NC(=O)c3ccco3)cc2)cc1 | -2.9 | -0.4 | 24.6* | -1.1 | 8.6 | 6.1 | 13.1
Cc1ccc(C(=O)N/C(=C\c2ccc(-c3ccc(Br)cc3)o2)C(=O)NCCCN(C)C)cc1 | 16.5 | -8.1 | 11.3* | -9.1 | 12.3 | 9.1* | 9.5
O=C(NC(=S)Nc1ccc(S(=O)(=O)N2CCCCC2)cc1)c1cccs1 | 16.7 | -16.8 | 13.3* | -3.2 | -1.0 | -4.0 | 1.5
COc1cc2ccccc2cc1C(=O)OCc1nc2ccsc2c(=O)[nH]1 | -4.6 | 0.4 | 15.1* | 2.7 | 3.8 | 4.4 | 6.3
Cc1c(Cc2ccccc2)sc(NC(=O)c2ccco2)c1C(N)=O | -4.5 | -0.8 | 9.7* | 5.3 | -7.4 | -0.2 | 5.0
COc1ccc(CC(=O)Nc2nc(-c3cccc([N+](=O)[O-])c3)cs2)cc1 | -6.0 | 1.7 | 1.4 | 0.1 | 6.1 | / | /
Cc1cc(O)cc(=O)n1-c1ccc(Cl)c(C(F)(F)F)c1 | / | / | / | 2.9 | / | / | /
Cc1cc(NS(=O)(=O)C2CCN(C(=O)Cc3ccc(Cl)c(Cl)c3)CC2)no1 | / | / | / | -1.1 | / | / | /
CCOc1ccc(C(=O)NC(=S)Nc2ccc(NC(=O)c3ccco3)c(C)c2)cc1[N+](=O)[O-] | 0.0 | 13.0 | 10.5* | -3.0 | 5.5 | 6.6 | 4.7
Cc1cccc(CC2CC(=O)N(c3nc4ccccc4s3)C2=O)c1 (centres undefined) | -22.0 | -2.0 | -1.7 | 1.4 | -3.5 | / | /
Cc1ccc(S(=O)(=O)NCc2ccncc2)cc1 | -8.5 | 24.6 | 1.5 | -1.9 | 1.0 | / | /
CCOC(=O)CC[C@@]1(C(=O)OCC)C[C@@H](CC(=O)NCc2ccc(OC)c(OC)c2)C(=O)N2CCCC=C21 | / | / | / | -3.1 | / | / | /
NC(=O)CC(NC(=O)c1ccccc1)c1ccc(NCCc2ccc(Cl)cc2)c([N+](=O)[O-])c1 (centres undefined) | 7.9 | 0.5 | 13.3* | 1.7 | -2.2 | 2.9 | 1.0
CCN(C(=O)CSc1ncnc2sc(C)c(C)c12)C1CCS(=O)(=O)C1 (centres undefined) | 1.6 | 0.9 | -2.1 | -4.9 | -0.5 | / | /
Nc1ccc(-n2c(N)c(C(=O)NCc3ccc4c(c3)OCO4)c3nc4ccccc4nc32)cc1 | -8.8 | 3.3 | 12.7* | -2.7 | 5.8 | 0.9 | 3.8
Cn1c(=O)oc2cc(S(=O)(=O)N3CCN(c4cccc(Cl)c4)CC3)ccc21 | -1.9 | -0.3 | 10.6* | -1.9 | -2.0 | 0.1 | 4.3
O=C(CSc1ncnc2c1oc1ccccc12)Nc1cccc(Cl)c1 | 8.5 | 46.0 | 12.7* | -2.3 | 9.9 | -0.2 | 4.7
O=C(OCC(O)C(O)C(O)C(SCc1ccccc1)SCc1ccccc1)c1ccccc1 (centres undefined) | -4.7 | -1.0 | 17.2* | 2.3 | 6.4 | 14.1* | 11.2
COc1cc(C(=O)Nc2nnc(-c3sccc3C)s2)cc(OC)c1OC | -12.9 | 2.2 | 11.8* | -1.1 | 8.2 | 23.1* | 7.6
Cc1ccc(N/N=C(\C#N)C(=N)N2CCOCC2)cc1 | -6.0 | 0.8 | 0.1 | 4.1 | -16.1 | / | /
SMILES | ATG4B inhibitor | MPTP inh | MC4R barr agon | SMARCA2 activ | MC4R antag cAMP | MC4R barr ag | MOR-DOR barr ag
COc1ccc2ccccc2c1C=NNC(=O)CN1CCN(Cc2ccccc2)CC1 | / | / | / | -5.4 | / | / | /
O=S(=O)(Nc1ccc(-n2cccc2)cc1)c1ccc(Cl)cc1Cl | -29.5 | 11.3 | 11.1* | -0.1 | 3.1 | 6.5 | 6.0
CCOC(=O)c1cc(NC(=O)c2ccc(C)cc2)c(=O)oc1-c1ccccc1 | -0.1 | 4.0 | 11.2* | -1.6 | 14.3 | 1.1 | 2.0
N#C/C(=C\c1cn(CCOc2ccccc2)c2ccccc12)C(=O)NCc1cccs1 | -3.1 | 0.6 | 22.9* | -0.3 | 7.7 | 6.1 | 6.6
CN(C)CCOc1ccc(-c2c(-c3ccsc3)sc3ccccc23)cc1 | 5.3 | 0.3 | 13.2* | 1.5 | 11.8 | 22.6* | 8.7
O=C(Nc1ccc(Br)cc1)c1ccc(CSC2=NCCS2)cc1 | -0.2 | 1.2 | 28.8* | -0.6 | 1.3 | 3.0 | 12.6
COC(=O)N1C[C@H](OCc2ccccc2)[C@H]2C[C@@H]1c1ccccc1O2 | / | / | / | -5.0 | / | / | /
CN(Cc1ccco1)C(=O)CN1C(=O)C2(OCCCO2)c2ccccc21 | / | / | / | -3.6 | / | / | /
O=C(CSc1nnc(-c2cccnc2)n1-c1ccc(Cl)cc1)c1ccc(F)cc1 | / | / | / | -3.0 | / | / | /
Cn1c(=O)c2cc(NC(=O)CCc3cccc(Cl)c3)ccc2n1Cc1cccc(C(F)(F)F)c1 | / | 1.9 | 14.2* | -2.1 | -4.6 | -1.8 | 4.2
O=C(NC1CCCCN(Cc2ccc(Cl)cc2)C1=O)C(c1ccccc1)c1ccccc1 (centres undefined) | / | / | / | -0.1 | / | / | /
COc1ccc(S(=O)(=O)N2CCOCC2)cc1NC(=O)CCNC(=O)c1ccc(Br)cc1 | 3.8 | -1.5 | -1.3 | -0.8 | 13.1 | / | /
CCn1c2ccc(OC)cc2c2nc3ccccc3nc21 | -10.7 | / | / | 1.4 | / | / | /
COc1ccc(NC(=O)CC2C(=O)N(Cc3ccccc3)C(=S)N2CCN2CCOCC2)cc1 (centres undefined) | 0.9 | 1.3 | -1.1 | -3.8 | 17.7 | / | /
CCCc1cc(=O)oc2c(C)c(OCC(=O)Nc3ccc(CN4CCOCC4)cc3)ccc12 | 2.1 | 0.3 | 15.7* | -0.2 | -1.9 | -0.8 | 1.9
CCn1cc(C(=O)NC(=S)Nc2ccccc2Br)cn1 | -2.1 | 0.0 | -4.4 | 4.1 | -2.3 | / | /
CC(C)c1ccc(-n2cccc2/C=C2/C(=N)N3C=CSC3=NC2=O)cc1 | 19.8 | 2.5 | -0.4 | -1.7 | 9.0 | / | /
CCN(C[C@H]1[C@@H](c2ccc(C3=CCCC3)cc2)[C@H](CO)N1c1nc(C)c(C)s1)S(=O)(=O)c1ccccc1[N+](=O)[O-] | / | / | / | 0.8 | / | / | /
c1ccc(COc2ncnc3c2ncn3CCCN2CCN(Cc3cccc4ccccc34)CC2)cc1 | / | 0.9 | 19.9* | -4.6 | 13.0 | 10.0* | 7.2
